Data as given in ChEMBL document CHEMBL1122573, “Novel N-hydroxyguanidine derivatives as anticancer and antiviral agents” (J Med Chem, 1984).
Converted amounts (≈) assume the structure as drawn.

How the values were obtained:
Gallus gallus [1] = species: Gallus gallus; experiment: Compound dose that inhibits transformation of chick embryo fibroblasts by Rous sarcoma virus, after 15 hr of incubation was determined in vitro. Compound dose that causes 50 % inhibition was reported.; assay type: functional; settings: read-out: ID50 (the source's name)
Outline: (§1)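 Focus-formation assay with Rous sarcoma virus Schmidt-Ruppin subgroup D on confluent secondary chicken fibroblast monolayers (5 × 10^5 cells/plate). Compounds in DMSO (final <1%) were serially diluted from 10^-2 to 10^-5 M solutions before addition. Infection was ~150–200 focus-forming units per dish for 15 h at 37 °C. A 0.9% agar overlay held the same compound dilutions and was re-fed at day 3. Foci were scored 7–10 days post-infection, with virus-only and drug-only controls.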

L1210 [2] = experiment: Activity against cultured L1210 leukemic cells was determined in vitro, after 48 hr of incubation. Compound dose that causes 84 % inhibition was reported; assay type: functional, Mus musculus
Outline: (§2)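 L1210 cells in RPMI with 10% fetal calf serum, amino acids, vitamins and penicillin-streptomycin, seeded at 4.0–6.0 × 10^4 cells/mL in duplicate per concentration. At least six concentrations in 1:5 dilutions; 24–48 h humidified incubation under 5% CO2. Cells were counted with a Coulter counter, with untreated and Me2SO controls. ID values were derived by a previously described method.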

Gallus gallus [3] = species: Gallus gallus; experiment: Compound dose that inhibits transformation of chick embryo fibroblasts by Rous sarcoma virus, after 15 hr of incubation was determined in vitro. Compound dose that causes 16 % inhibition was reported.; assay type: functional; outline: as §1
L1210 [4] = experiment: Activity against cultured L1210 leukemic cells was determined in vitro, after 48 hr of incubation. Compound dose that causes 50 % inhibition was reported; assay type: functional; settings: Mus musculus, L1210, 48 h; read-out: ID50 (the source's name); outline: as §2
Gallus gallus [5] = species: Gallus gallus; experiment: Compound dose that inhibits transformation of chick embryo fibroblasts by Rous sarcoma virus, after 15 hr of incubation was determined in vitro. Compound dose that causes 84 % inhibition was reported.; assay type: functional; outline: as §1
L1210 [6] = experiment: Activity against cultured L1210 leukemic cells was determined in vitro, after 48 h of incubation. Compound dose that causes 16 % inhibition was reported; assay type: functional, Mus musculus; outline: as §2
[7] = Compound dose that causes lethality by 50 %, was tested in mice; assay type: ADME, organism-based; settings: mouse, in vivo
Outline: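 C57 Bl/6J mice, six per dose level. Drug was ground with an equal weight of acacia and suspended in saline, then dosed intraperitoneally by body weight.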

[8] = test system: Moloney murine sarcoma virus; experiment: Compound was tested for 50% inhibitory dose against Moloney sarcoma virus; assay type: functional; settings: read-out: ID50 (the source's name)

SMILES	IC50 (Gallus gallus [1]) [µM]	ID84 (L1210 [2]) [µM]	ID16 (Gallus gallus [3]) [µM]	IC50 (L1210 [4]) [µM]	ID84 (Gallus gallus [5]) [µM]	ID16 (L1210 [6]) [µM]	LD50 [7] [mg/kg]	IC50 [8] [µg/mL]
Cc1ccsc1/C=N/N=C(/N)NO	18.5	65.3	5.89	33.2	57.9	16.89	–	–
N/C(=N/N=C/c1ccccn1)NO	2.76	27	1.01	10.9	7.55	4.4	315	–
COc1cccc(/C=N/NC(=N)NO)c1	17.8	60.9	7.15	16	44.06	4.2	–	–
Cc1cccc(/C=N/N=C(\N)NO)n1	114	89.6	36	42.1	361.3	19.76	–	–
NC(/N=N/c1c(O)[nH]c2ccc(F)cc12)=N\O	18.3	132	5.36	48.4	62.25	17.8	–	–
N/C(=N\O)N/N=C/c1cccc(C(F)(F)F)c1	18.2	96.4	8.19	15.1	40.61	2.35	–	–
N/C(=N\O)N/N=C/C1CCCCC1	23.4	48.4	9.11	21.2	60.4	9.34	–	–
N/C(=N\O)N/N=C/c1cccs1	11.8	143	3.64	34.1	38.04	81.7	–	–
CCCCOc1cccc(/C=N/N=C(\N)NO)c1	10.2	24.3	2.66	8.54	38.96	3	–	–
CCCCCCOc1cccc(/C=N/N=C(\N)NO)c1	8.02	20.6	1.18	7.8	54.56	2.96	–	–
N/C(=N\O)N/N=C/c1cccc(I)c1	3.45	38.5	0.9	12.5	13.33	4.07	190	–
N=C(NN)NO	195	311	15.63	126	2438	57.1	–	–
N=C(N)NO.O=S(=O)(O)O [HYDROXYGUANIDINE SULFATE]	374	370	192.7	59.5	725.8	95.8	–	–
N=C(N)NO [HYDROXYGUANIDINE]	–	–	–	–	–	–	–	2 (≈ 26.6 µM)
NC(=O)NO [HYDROXYUREA]	–	181	–	60.6	–	1.99	–	–
